# According to ChEMBL document CHEMBL2331097, “Synthesis of 5,7-disubstituted-4-methyl-7H-pyrrolo[2,3-d]pyrimidin-2-amines as microtubule inhibitors” (Bioorg Med Chem, 2013):
# The source made the active and inactive calls. The rule behind the calls is not given here.
# What was measured:
# JC = assay: Modulatory activity at P-gp in mouse JC cells assessed as lowest drug concentration required to increase intracellular [3H]taxol accumulation pretreated for 30 mins prior to [3H]taxol addition measured after 60 mins by liquid scintillation counting analysis; type: cell-based
# Method in brief: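 JC cells were seeded at about 25% confluency and grown 3–4 days to near confluency. Medium was switched to serum-free, and compounds were preincubated for 30 min at 37 °C. About 0.1 µCi [³H]Taxol (75 Ci/mmol) per well followed, for 60 min at 37 °C. Cells were washed twice with ice-cold PBS and lysed in 1% SDS. Intracellular label was counted by liquid scintillation, and the lowest concentration giving maximal accumulation was recorded.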
# [1] = Cytotoxicity against mouse JC cells assessed as inhibition of cell survival after 48 hrs by SRB assay; type: functional, cell-based
# Method in brief: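 JC (CRL-2116) cells kept in RPMI-1640 with L-glutamine, 10% FBS and 50 μg/ml gentamicin at 37 °C, 5% CO₂. Cells were seeded at about 20% confluency and left 24 h to attach, then exposed to a range of concentrations for 48 h. Cells were PBS-washed, fixed in 10% trichloroacetic acid and stained with 0.4% SRB in 1% acetic acid. Dye was dissolved in 10 mM Tris and absorbance read at 570 nm.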
# [2] = Ratio of compound IC50 to paclitaxel IC50 for mouse JC cells after 48 hrs by SRB assay; type: functional
Compound,LED (JC),IC50 [1] [µM],Ratio IC50 [2]
COc1cc(Cn2cc(Sc3cc(OC)c(OC)c(OC)c3)c3c(C)nc(N)nc32)cc(OC)c1OC,inactive,> 100,–
CC(=O)O[C@H]1C(=O)[C@@]2(C)[C@H]([C@H](OC(=O)c3ccccc3)[C@]3(O)C[C@H](OC(=O)[C@H](O)[C@@H](NC(=O)c4ccccc4)c4ccccc4)C(C)=C1C3(C)C)[C@]1(OC(C)=O)CO[C@@H]1C[C@@H]2O [PACLITAXEL],–,0.15,–
COc1cc(CCc2cn(Cc3cc(OC)c(OC)c(OC)c3)c3nc(N)nc(C)c23)cc(OC)c1OC,inactive,1,6.6
Cc1nc(N)nc2c1c(Sc1ccccc1)cn2Cc1ccccc1,inactive,4,–
